Screens deposited in PubChem by The Scripps Research Institute Molecular Screening Center.
Only some compounds are listed: those with a hit (about 1.6% of all), similar ones and a draw of the others.
LEDGF integ inh = blockers of LEDGF/p75-dependent integrase strand transfer – biochemical, TR-FRET, high throughput, primary screen | HIV-1 integrase (with human LEDGF/p75) | inhibition, % at 3.7 µM | TR-FRET IN-LEDGF/p75 DNA integration, Eu/Cy5 | 370,000 tested, 0.64% active;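 active = inhibition above the screen-wide mean plus 3 SD, cut at about 13% in these data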;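 also: signal is the Cy5 over europium emission ratio at 671 and 618 nm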
UHRF1 binding = UHRF1 methylated DNA binding inhibitors, primary screen, counter-screen for MBD2 inhibitor project, biochemical, TR-FRET, human UHRF1, single concentration | E3 ubiquitin-protein ligase UHRF1 (Homo sapiens), Q96T88 | UHRF1 binding to methylated oligo | inhibition, % at 4.4 µM | 370,000 tested, 0.75% active; in the data active = inhibition above about 21%;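 also: UHRF1 SRA domain binding a hemimethylated CpG hairpin DNA probe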
TDP2 inh = human TDP2 enzyme inhibitors, primary screen, biochemical, epi absorbance, recombinant enzyme; inhibition, % at 12.8 µM; 370,000 tested, 0.34% active; AID 720702, 2013; Tyrosyl-DNA phosphodiesterase 2 (Homo sapiens), O95551; T5PNP hydrolysis, p-nitrophenol absorbance 415 nm;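 active = inhibition above the mean of all tested compounds plus 3 SD, set per campaign, cut at about 25% in these data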
Target sequence (O95551 whole entry, looked up): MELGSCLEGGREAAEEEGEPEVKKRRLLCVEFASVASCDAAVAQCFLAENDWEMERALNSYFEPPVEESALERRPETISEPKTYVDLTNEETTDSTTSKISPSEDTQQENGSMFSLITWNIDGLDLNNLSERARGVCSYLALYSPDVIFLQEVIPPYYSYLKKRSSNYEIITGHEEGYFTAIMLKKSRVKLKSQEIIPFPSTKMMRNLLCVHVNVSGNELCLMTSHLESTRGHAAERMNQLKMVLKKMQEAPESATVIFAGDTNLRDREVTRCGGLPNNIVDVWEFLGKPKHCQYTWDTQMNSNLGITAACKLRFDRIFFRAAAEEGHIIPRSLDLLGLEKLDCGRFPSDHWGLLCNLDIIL
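Test system: Human TDP2 enzyme | Reagent: 5 mM T5PNP | Compound dosing: 12.8 µM single point, 1% DMSO | Incubation: Enzyme reaction with compound for 2 h at 37 °C | Technique: p-Nitrophenol epi absorbance | Read-out: % inhibition relative to enzyme-containing and enzyme-free wells | Benchmarks: High control without enzyme, low control DMSO plus TDP2 | Replicates: Singlicate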
MBD2 DNA inh = inhibitors of MBD2 binding to methylated DNA, primary screen, biochemical, TR-FRET, DNA-binding domain, human; Methyl-CpG-binding domain protein 2 (Homo sapiens), Q9UBB5; AID 686964, 2013; MBD2 binding to methylated oligonucleotide; inhibition, % at 4.4 µM; 370,000 tested, 0.31% active; in the data active = inhibition above about 13%
A number is an active result; - = inactive.

SMILES	LEDGF integ inh	UHRF1 binding	TDP2 inh	MBD2 DNA inh
O=S(=O)(c1ccccc1)N1CCCc2nc(-c3ccc(Br)cc3)ccc21	-	-	-	-
O=C1CSC(c2ccco2)N1 (configuration not stated)	-	-	-	-
COCCNC(=O)C1CCCN(C(=O)c2cc(C(C)(C)C)nn2C)CC1 (configuration not stated)	-	25.0	-	-
CCSc1nnc(CNc2ccc(C)cc2)n1C	-	24	-	-
Cc1[nH][nH]c(=O)c1C(c1ccc(-c2ccc(Cl)c(Cl)c2)o1)c1c(C)[nH][nH]c1=O	-	-	64	-
O=C(NCCCN1CCN(c2ccc(F)cc2)CC1)NCc1ccccc1	-	-	-	-
CCCCCCCCN1C(=O)[C@@H](CC(=O)NCC2CCCCC2)C[C@@]2(C(=O)OC)C1=C[C@H](C1CCCC1)O[C@@H]2C	-	-	-	-
CC[C@H](CCCc1ccc(OC)cc1)CCC(=O)N1CCOCC1	-	-	-	-
CCCc1nc2c(Cl)cc(C(F)(F)F)cn2c1Cc1ccc(OC)cc1C	-	22.3	-	-
COc1cc(NC(=O)CN2C(=O)COc3ccccc32)cc(OC)c1	-	21.0	-	-
COc1ccc(NC(=O)CSc2nnc(-c3ccccn3)n2N)cc1Cl	-	-	-	-
CN1CCN(c2nc(-c3ccc(C(C)(C)C)cc3)nc3ccccc23)CC1	-	21.6	-	-
Cc1ccccc1N(CC(=O)N1CCN(c2ccccc2)CC1)S(C)(=O)=O	-	-	-	-
CCOc1ccc(S(=O)(=O)Nc2cccc(C(=O)N(C)CC(=O)Nc3ccc(OC)cc3)c2)cc1	44	-	-	-
CN(C)CCCNc1oc(/C=C/c2cccs2)nc1S(=O)(=O)c1ccccc1	-	-	-	-
CCC(COC(=O)c1ccccc1)Oc1cc(NCc2ccccc2)c2ncn(C(C)C)c2c1 (configuration not stated)	-	-	36	-
Cc1cccc(C)c1N1C(=O)[C@@H]2C(c3ccccc3Cl)=NO[C@@H]2C1=O	-	-	-	-
O=C(O)CCCNc1n[nH]c(=O)[nH]c1=O	-	25.6	-	-
Cc1cc(C)nc(SCC(=O)Nc2ncc(C(F)(F)F)cc2Cl)n1	-	-	-	-
O=C(Nc1ccc(Cc2ccncc2)cc1)c1cccc([N+](=O)[O-])c1	-	-	-	-
CC(C)N(CC#CCC(O)(c1ccccc1)C1CCCC1)CCO (configuration not stated)	-	28.3	-	-
O=C(OC12CCCN(C1)/C(=C/c1ccncc1)C2)c1ccc(Cl)cc1 (configuration not stated)	-	-	-	-
CCCCC(=O)Nc1cccc(C(C)O)c1 (configuration not stated)	-	-	-	-
CCn1c(=O)c(C(=O)NNS(=O)(=O)c2ccc(Br)cc2)c(O)c2ccccc21	-	35.3	-	-
CCn1c(=O)cc(SCC(=O)NCCCN2CCN(c3ccc(F)cc3)CC2)c2ccccc21	-	21.4	-	-
CC(C)CC(=O)NC(=S)Nc1ccccc1C(F)(F)F	-	-	-	-
N#Cc1c(NC(=O)c2ccccc2Cl)n(Cc2ccccc2)c2nc3ccccc3nc12	16	-	81	-
O=C(Cn1cc(SCc2ccccc2Cl)c2ccccc21)N1CCOCC1	-	24.0	-	-
COCCNc1oc(/C=C/c2cccs2)nc1S(=O)(=O)c1ccccc1	-	53	-	-
